The record followed here is ChEMBL document CHEMBL1765056, “Cytotoxic oleanane-type saponins from Albizia inundata” (J Nat Prod, 2011).

As a reminder, the IC50 is the point on the concentration scale where inhibition reaches its midpoint.

Format in all cases: functional, cell-based
Experiment [1] has as its system B16-F10. Put plainly: Cytotoxicity against mouse B16F10 cells harboring BRAF […] mutation assessed as cell viability by MTS assay. The gist of the method: (§1)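 Pure compounds tested at five concentrations from 50 nM to 20 uM. Readout is MTS viability, with IC50 derived per cell line. JMAR and MDA1986 are head and neck squamous carcinoma lines. B16F10 is a murine melanoma line and SKMEL28 a human melanoma line, both BRAF V600E; SKMEL28 also carries a PTEN mutation.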
(In general: Formazan colour is commonly taken as a measure of viable cells.)

Experiment [2] is described as follows: Cytotoxicity against human MDA1986 cells assessed as cell viability by MTS assay. In short, it runs like this: as §1
Experiment [3] is described as follows: Cytotoxicity against human JMAR cells assessed as cell viability by MTS assay. The gist of the method:
as §1

The test system of experiment [4] is SK-MEL-28. Put plainly: Cytotoxicity against human SK-MEL-28 cells harboring BRAF […]/PTEN mutation assessed as cell viability by MTS assay. The gist of the method: as §1
The subject of experiment [5] is B16-F10. Put plainly: Cytotoxicity against mouse B16F10 cells harboring BRAF […] mutation assessed as membrane disintegration by phase contrast microscopy. In short, it runs like this: (§2)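 Cells treated with increasing concentrations of saponins, then examined by phase-contrast microscopy for membrane disintegration.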
The species named for another experiment is Homo sapiens. Put plainly: Cytotoxicity against human MDA1986 cells assessed as membrane disintegration by phase contrast microscopy. The gist of the method: as §2
The test system of another experiment is JMAR. The experiment is described as follows: Cytotoxicity against human JMAR cells assessed as membrane disintegration by phase contrast microscopy. The gist of the method:
as §2

Experiment [6] concerns SK-MEL-28. Put plainly: Cytotoxicity against human SK-MEL-28 cells harboring BRAF […]/PTEN mutation assessed as membrane disintegration by phase contrast microscopy. The gist of the method: as §2

Calls of active or inactive are those of the source. The rule behind the calls is not given here.

For the compound `CC(=O)N[C@H]1[C@H](O[C@H]2CC[C@]3(C)[C@H]4CC=C5[C@@H]6CC(C)(C)[C@@H]7C[C@]6(C(=O)O7)[C@H](O)C[C@@]5(C)[C@]4(C)CC[C@H]3C2(C)C)O[C@H](CO[C@@H]2OC[C@H](O)[C@H](O)[C@H]2O[C@@H]2OC[C@H](O)[C@H](O)[C@H]2O)[C@@H](O)[C@@H]1O`, the IC50 (in the experiment on B16-F10 [1]; in experiment [2]; in experiment [3]; with SK-MEL-28 [4]) was more than 20 µM throughout.

For `CC1(C)CC[C@]2(C(=O)O)[C@H](O)C[C@]3(C)C(=CC[C@@H]4[C@@]5(C)CC[C@H](O[C@@H]6O[C@H](CO[C@@H]7OC[C@H](O)[C@H](O)[C@H]7O[C@@H]7OC[C@H](O)[C@H](O)[C@H]7O)[C@@H](O)[C@H](O)[C@H]6O[C@@H]6O[C@H](CO)[C@@H](O)[C@H](O)[C@H]6O)C(C)(C)[C@@H]5CC[C@]43C)[C@@H]2C1`, the IC50 (in the experiment on B16-F10 [1]; in experiment [2]; in experiment [3]; with SK-MEL-28 [4]) was more than 20 µM each time.

As to `CC(=O)N[C@H]1[C@H](O[C@H]2CC[C@]3(C)[C@H]4CC=C5[C@@H]6CC(C)(C)CC[C@]6(C(=O)O)CC[C@@]5(C)[C@]4(C)CC[C@H]3C2(C)C)O[C@H](CO[C@@H]2OC[C@H](O)[C@H](O)[C@H]2O)[C@@H](O)[C@@H]1O`, the outcome in the experiment with B16-F10 [5], in the experiment filed under Homo sapiens, in the experiment with JMAR and in the experiment on SK-MEL-28 [6] was inactive. The IC50 was 4.7 µM with B16-F10 [1], 7.3 µM in experiment [2], 8.7 µM in experiment [3] and 12.4 µM in the experiment on SK-MEL-28 [4].

As to `CC(=O)N[C@H]1[C@H](O[C@H]2CC[C@]3(C)[C@H]4CC=C5[C@@H]6CC(C)(C)[C@@H]7C[C@]6(C(=O)O7)[C@H](O)C[C@@]5(C)[C@]4(C)CC[C@H]3C2(C)C)O[C@H](CO[C@@H]2OC[C@H](O)[C@H](O)[C@H]2O[C@@H]2OC[C@@H](O)[C@H](O)[C@H]2O)[C@@H](O)[C@@H]1O` [PROSAPOGENIN 4], the IC50 (with B16-F10 [1]; in experiment [2]; in experiment [3]; in the experiment on SK-MEL-28 [4]) was more than 20 µM in each case.

As to `CC1(C)CC[C@]2(C(=O)O)CC[C@]3(C)C(=CC[C@@H]4[C@@]5(C)CC[C@H](O[C@@H]6O[C@H](CO[C@@H]7OC[C@H](O)[C@H](O)[C@H]7O[C@@H]7OC[C@H](O)[C@H](O)[C@H]7O)[C@@H](O)[C@H](O)[C@H]6O)C(C)(C)[C@@H]5CC[C@]43C)[C@@H]2C1`, the outcome with B16-F10 [5], in the experiment listed under Homo sapiens, in the experiment on JMAR and in the experiment with SK-MEL-28 [6] was inactive. Also, the IC50 worked out at 6.3 µM in the experiment on B16-F10 [1], 8.2 µM in experiment [2], 11.5 µM in experiment [3] and 8.1 µM in the experiment with SK-MEL-28 [4].

In the case of `CC(=O)N[C@H]1[C@H](O[C@H]2CC[C@]3(C)[C@H]4CC=C5[C@@H]6CC(C)(C)CC[C@]6(C(=O)O)[C@H](O)C[C@@]5(C)[C@]4(C)CC[C@H]3C2(C)C)O[C@H](CO[C@@H]2OC[C@H](O)[C@H](O)[C@H]2O)[C@@H](O)[C@@H]1O`, the result in the experiment with B16-F10 [5], in the experiment listed under Homo sapiens, in the experiment with JMAR and in the experiment with SK-MEL-28 [6] was inactive. For the same compound, the IC50 with B16-F10 [1] came to 5.1 µM; in experiment [2], 1.8 µM; in experiment [3] it was 2.8 µM; with SK-MEL-28 [4], 9.2 µM.

As for `CC1(C)CC[C@]2(C(=O)O)[C@H](O)C[C@]3(C)C(=CC[C@@H]4[C@@]5(C)CC[C@H](O[C@@H]6O[C@H](CO[C@@H]7OC[C@H](O)[C@H](O)[C@H]7O[C@@H]7OC[C@@H](O)[C@H](O)[C@H]7O)[C@@H](O)[C@H](O)[C@H]6O[C@@H]6O[C@H](CO)[C@@H](O)[C@H](O)[C@H]6O)C(C)(C)[C@@H]5CC[C@]43C)[C@@H]2C1`, the IC50 (with B16-F10 [1]; in experiment [2]; in experiment [3]; in the experiment with SK-MEL-28 [4]) was more than 20 µM throughout.

`CC1(C)CC[C@]2(C(=O)O)CC[C@]3(C)C(=CC[C@@H]4[C@@]5(C)CC[C@H](O[C@@H]6O[C@H](CO[C@@H]7OC[C@H](O)[C@H](O)[C@H]7O[C@@H]7OC[C@@H](O)[C@H](O)[C@H]7O)[C@@H](O)[C@H](O)[C@H]6O)C(C)(C)[C@@H]5CC[C@]43C)[C@@H]2C1` [PITHEDULOSIDE C]: the outcome with B16-F10 [5], in the experiment filed under Homo sapiens, in the experiment on JMAR and in the experiment with SK-MEL-28 [6] was inactive. The IC50 in the experiment with B16-F10 [1] was 6.9 µM; in experiment [2], 9 µM; in experiment [3] it was 10.1 µM; in the experiment on SK-MEL-28 [4] it was 8.6 µM.

With `CC1(C)CC[C@]2(C(=O)O)CC[C@]3(C)C(=CC[C@@H]4[C@@]5(C)CC[C@H](O[C@@H]6O[C@H](CO)[C@@H](O)[C@H](O)[C@H]6O[C@@H]6O[C@H](CO)[C@@H](O)[C@H](O)[C@H]6O)C(C)(C)[C@@H]5CC[C@]43C)[C@@H]2C1` [ACUTOSIDE A], the IC50 (with B16-F10 [1]; in experiment [2]; in experiment [3]; in the experiment with SK-MEL-28 [4]) was more than 20 µM each time.
